Key:
HL-60 [1] = assay: Effect on Ca2+ mobilization in human wild type HL60 cells; type: functional, cell-based
Outline: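 Wild-type, non-transfected HL-60 cells, grown without G418, were run in the same Fluo-4 Ca2+ flux assay. Fluorescence was monitored every 5 s for 240 s at room temperature.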

HL-60 [2] = assay: Cytotoxicity against human wild type HL60 cells at 5 to 20 uM after 60 mins by CellTitre-Glo luminescent assay; type: cell-based; settings: hl-60, 1 h
Outline: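 Wild-type HL-60 cells at 3×10^4 cells/well were exposed to 5, 10 or 20 µM compound for 60 min at 37 °C in 5% CO2. Samples were equilibrated to room temperature for 30 min before the CellTiter-Glo luminescence read. Triplicate samples; the experiment was representative of two.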

[3] = target: fMet-Leu-Phe receptor 1/2 (Homo sapiens) (UniProt P21462+P25090); assay: Agonist activity at FPR1/FPR2 in human neutrophils assessed as induction of Ca2+ mobilization relative to fMLF; type: functional
Outline: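 Neutrophils from healthy donors were isolated by dextran sedimentation, Histopaque 1077 gradient and hypotonic red cell lysis. […] Peak response was normalized to 5 nM fMLF as 100%. EC50 comes from 5–6 point curves, mean of three experiments with different donors.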

[4] = target: T1, N-formyl peptide receptor 3 (Homo sapiens) (UniProt P25089); assay: Agonist activity at FPR3 (unknown origin) transfected in human HL60 cells assessed as induction of Ca2+ mobilization relative to WKYMVm; type: cell-based; settings: HL-60
T1 sequence (whole entry): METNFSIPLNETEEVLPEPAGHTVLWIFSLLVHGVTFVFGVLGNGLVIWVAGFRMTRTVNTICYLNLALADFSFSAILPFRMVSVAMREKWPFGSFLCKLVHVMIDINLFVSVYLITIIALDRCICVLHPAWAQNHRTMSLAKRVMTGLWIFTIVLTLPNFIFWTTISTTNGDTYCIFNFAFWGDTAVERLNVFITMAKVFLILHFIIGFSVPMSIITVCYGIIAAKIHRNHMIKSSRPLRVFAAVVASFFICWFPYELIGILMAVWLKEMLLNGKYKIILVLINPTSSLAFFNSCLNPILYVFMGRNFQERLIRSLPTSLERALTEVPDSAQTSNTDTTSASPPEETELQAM
Outline: (§1)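 Same Fluo-4 Ca2+ flux in transfected HL-60 cells. The peak fluorescence change over baseline was normalized to 5 nM fMLF for FPR1 cells and to 5 nM WKYMVm for FPR2 and FPR3 cells, each taken as 100%. Efficacy was read from 5–6 point dose-response curves.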

[5] = target: T2, N-formyl peptide receptor 3 (Homo sapiens, UniProt P25089); assay: Agonist activity at FPR3 (unknown origin) transfected in human HL60 cells assessed as induction of Ca2+ mobilization; type: cell-based, HL-60
T2 sequence (P25089 whole entry): T1 sequence (whole entry)

[6] = target: T3, fMet-Leu-Phe receptor (Homo sapiens) (UniProt P21462); assay: Agonist activity at FPR1 (unknown origin) transfected in human HL60 cells assessed as induction of Ca2+ mobilization relative to fMLF; type: functional, cell-based; settings: HL-60; outline: as §1
T3 sequence (whole entry): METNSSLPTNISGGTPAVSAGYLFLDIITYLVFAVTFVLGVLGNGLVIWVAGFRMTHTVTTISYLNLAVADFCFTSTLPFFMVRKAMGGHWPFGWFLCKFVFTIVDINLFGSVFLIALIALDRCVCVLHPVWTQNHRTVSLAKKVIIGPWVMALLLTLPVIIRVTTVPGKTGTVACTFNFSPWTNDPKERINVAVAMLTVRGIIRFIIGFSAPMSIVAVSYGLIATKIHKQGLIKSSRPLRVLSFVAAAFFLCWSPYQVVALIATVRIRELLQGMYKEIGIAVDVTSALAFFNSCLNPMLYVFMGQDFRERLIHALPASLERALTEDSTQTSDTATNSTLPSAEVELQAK

[7] = target: T4, N-formyl peptide receptor 2 (Homo sapiens) (UniProt P25090); assay: Agonist activity at FPR2 (unknown origin) transfected in human HL60 cells assessed as induction of Ca2+ mobilization relative to WKYMVm; type: functional, cell-based; settings: HL-60; outline: as §1
T4 sequence (whole entry): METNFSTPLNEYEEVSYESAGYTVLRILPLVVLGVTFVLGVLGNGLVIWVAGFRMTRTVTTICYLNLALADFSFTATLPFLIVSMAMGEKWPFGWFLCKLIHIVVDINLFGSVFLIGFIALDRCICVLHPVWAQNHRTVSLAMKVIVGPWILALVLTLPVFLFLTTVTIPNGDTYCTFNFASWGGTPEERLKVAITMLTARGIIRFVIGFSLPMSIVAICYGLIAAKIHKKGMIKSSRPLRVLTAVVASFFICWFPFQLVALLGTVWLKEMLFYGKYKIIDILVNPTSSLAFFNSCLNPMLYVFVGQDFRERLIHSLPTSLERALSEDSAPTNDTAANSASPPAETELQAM

fMet-Leu-Phe receptor = target: T5, fMet-Leu-Phe receptor (Homo sapiens, UniProt P21462); assay: Agonist activity at FPR1 (unknown origin) transfected in human HL60 cells assessed as induction of Ca2+ mobilization; type: functional, cell-based, HL-60
T5 sequence (P21462 whole entry): T3 sequence (whole entry)

[8] = target: T6, N-formyl peptide receptor 2 (Homo sapiens, UniProt P25090); assay: Agonist activity at FPR2 (unknown origin) transfected in human HL60 cells assessed as induction of Ca2+ mobilization; type: functional, cell-based, HL-60
T6 sequence (P25090 whole entry): T4 sequence (whole entry)

Neutrophil = assay: Induction of chemotaxis in human neutrophils assessed as cell migration after 60 mins by CellTitre-Glo luminescent assay; type: functional, cell-based; settings: 1 h
Outline: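 Migration ran 60 min at 37 °C in 5% CO2. Migrated cells were counted by ATP luminescence against a neutrophil standard curve and expressed as % of spontaneous migration. EC50 comes from nonlinear regression of dose-response curves.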

[9] = target: T7, fMet-Leu-Phe receptor 1/2 (Homo sapiens, UniProt P21462+P25090); assay: Agonist activity at FPR1/FPR2 in human neutrophils assessed as induction of Ca2+ mobilization; type: functional
T7 sequence (P21462 whole entry): T3 sequence (whole entry)
T7 sequence (P25090 whole entry): T4 sequence (whole entry)

Compound | EC50 (HL-60 [1]) | Efficacy [3] | Efficacy [4] | EC50 [5] | Efficacy [6] | Efficacy [7] | EC50 (fMet-Leu-Phe receptor) | EC50 [8] | EC50 (Neutrophil) | EC50 [9] | Activity (HL-60 [2])
CCc1cc(Cc2cccc(OC)c2)c(=O)n(CC(=O)Nc2ccc(I)cc2)n1 | > 50 µM | 90% | – | > 50 µM | 70% | 65% | – | – | – | – | Non-toxic
Cc1cc(Cc2ccc(C(N)=O)cc2)c(=O)n(CC(=O)Nc2ccc(Br)cc2)n1 | > 50 µM | – | – | > 50 µM | 40% | 80% | 29.3 µM | 27.2 µM | – | – | Non-toxic
Cc1cc(Cc2cccc(Cl)c2)c(=O)n(CC(=O)Nc2ccc(I)cc2)n1 | > 50 µM | 90% | – | > 50 µM | 55% | 35% | – | – | – | – | Non-toxic
COc1cccc(Cc2cc(-c3ccccc3)nn(CC(=O)Nc3ccc(Br)cc3)c2=O)c1 | > 50 µM | 115% | – | > 50 µM | 110% | 25% | – | – | – | – | Non-toxic
Cc1cc(Cc2cccnc2)c(=O)n(CC(=O)Nc2ccc(Br)cc2)n1 | > 50 µM | 120% | – | > 50 µM | 85% | 90% | – | – | – | – | Non-toxic
COc1ccc(Nc2c(C(C)=O)c(C)nn(CC(=O)Nc3ccc(Br)cc3)c2=O)cc1 | > 50 µM | 110% | – | > 50 µM | 75% | 90% | 13.5 µM | 1.7 µM | 2.7 µM | 3.9 µM | Non-toxic
Cc1cc(Cc2ccccc2)c(=O)n(CC(=O)Nc2ccc3c(c2)OCO3)n1 | > 50 µM | 75% | – | > 50 µM | 55% | – | 6.9 µM | > 50 µM | 4.2 µM | 6.1 µM | Non-toxic
Cc1cc(Cc2ccoc2)c(=O)n(CC(=O)Nc2ccc(Br)cc2)n1 | > 50 µM | 125% | – | > 50 µM | 100% | 75% | – | – | – | – | Non-toxic
Cc1cc(Cc2ccsc2)c(=O)n(CC(=O)Nc2ccc(Br)cc2)n1 | > 50 µM | 115% | – | > 50 µM | 100% | 65% | – | – | – | – | Non-toxic
COc1cccc(C(=O)c2cc(C)nn(CC(=O)Nc3ccc(Br)cc3)c2=O)c1 | > 50 µM | 115% | – | > 50 µM | 140% | 110% | – | – | – | – | Non-toxic

The next lines start with results.

EC50 (HL-60 [1]) | Efficacy [3] | Efficacy [4] | EC50 [5] | Efficacy [6] | Efficacy [7] | EC50 (fMet-Leu-Phe receptor) | EC50 [8] | EC50 (Neutrophil) | EC50 [9] | Compound | Activity (HL-60 [2])
> 50 µM | 80% | 25% | 10.2 µM | 140% | 60% | – | – | – | – | Cc1cc(Cc2cccs2)c(=O)n(CC(=O)Nc2ccc(Br)cc2)n1 | Non-toxic
> 50 µM | – | – | > 50 µM | 50% | 20% | 5.5 µM | 11.6 µM | – | – | Cc1cc(Cc2ccccc2)c(=O)n(CC(=O)Nc2ccc(Br)cc2)n1 | Non-toxic
> 50 µM | 105% | – | > 50 µM | 100% | 110% | – | – | – | – | COc1ccc(Nc2cc(C)nn(CC(=O)Nc3ccc(Br)cc3)c2=O)cc1 | Non-toxic
> 50 µM | 110% | – | > 50 µM | 120% | 100% | – | – | – | – | COc1cccc(C(=O)Nc2cc(C)nn(CC(=O)Nc3ccc(Br)cc3)c2=O)c1 | Non-toxic
> 50 µM | 110% | 30% | 17.4 µM | 135% | 90% | – | – | – | – | COc1cccc(Cc2cc(C(C)C)nn(CC(=O)Nc3ccc(Br)cc3)c2=O)c1 | Non-toxic
> 50 µM | – | 25% | 14.6 µM | 125% | 60% | – | – | – | – | COc1cccc(Cc2ccnn(CC(=O)Nc3ccc(Br)cc3)c2=O)c1 | Non-toxic

From ChEMBL document CHEMBL2390925, “Further studies on 2-arylacetamide pyridazin-3(2H)-ones: design, synthesis and evaluation of 4,6-disubstituted analogs as formyl peptide receptors (FPRs) agonists” (Eur J Med Chem, 2013)
